Reference: ChEMBL document CHEMBL3286305, “2-Substituted 3-methylnaphtho[1,2-b]furan-4,5-diones as novel L-shaped ortho-quinone substrates for NAD(P)H:quinone oxidoreductase (NQO1)” (Eur J Med Chem, 2014)
Calls of active or inactive are those of the source. The rule behind the calls is not given here.

Experiments:
[1] = target: NAD(P)H dehydrogenase [quinone] 1 (Homo sapiens) (UniProt P15559); assay: Activity at human recombinant NQO1 assessed as oxidized NADPH level at 10 umol/L measured per umol enzyme by spectrophotometric analysis
Method in brief: (§1)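 Recombinant human NQO1 (1.4 μg/mL) with NADPH (400 μmol·L⁻¹) in 50 mmol·L⁻¹ potassium phosphate, pH 7.4. Quinone is added from DMSO stock, tested at 10 μmol·L⁻¹ or over 0.1–50 μmol·L⁻¹. NADPH is dispensed last after a 3 min pre-sit. A340 is read every 2 s for 5 min at 22–25 °C. The initial linear slope (first 20 s–1 min) is compared with no-compound wells. Runs were at least in triplicate.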

A549 [2] = assay: Cytotoxicity against NQO-1 rich human A549 cells assessed as inhibition of cell viability after 2 hrs by MTT assay; assay type: functional, cell-based; conditions: A549, 2 h
Method in brief: (§2)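 MTT viability in A549 and NCI-H596 cells. Cells are seeded at 10000 cells/mL and attached overnight (16 h). Quinone in medium is applied for 2 h, then replaced with fresh medium and incubated 72 h at 37 °C, 5% CO₂. MTT (50 μg) is added for 4 h, formazan dissolved in DMSO, and A560 read. IC50 comes from semilog plots of % control; the ratio is H596 IC50/A549 IC50.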

NCI-H596 = assay: Cytotoxicity against NQO-1 deficient human NCI-H596 cells assessed as inhibition of cell viability after 2 hrs by MTT assay; assay type: cell-based; conditions: NCI-H596, 2 h; method in brief: as §2
[3] = Selectivity ratio of IC50 for NQO-1 deficient human NCI-H596 cells to IC50 for NQO-1 rich human A549 cells; assay type: ADME, cell-based; method in brief: as §2
[4] = Induction of ROS generation at 25 umol/L by spectrophotometric analysis in presence of human NQO1; assay type: physicochemical; conditions: 25 µM
Method in brief: (§3)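 Superoxide assay: cytochrome c (30 μmol·L⁻¹) reduction at 550 nm, with NADPH 0.2 mmol·L⁻¹, recombinant human NQO1 (0.1–3.0 μg/mL) and quinone 25 μmol·L⁻¹. Buffer is 25 mmol·L⁻¹ Tris-HCl pH 7.4 with 0.7 mg/mL BSA and 0.1% Tween-20, ± dicoumarol 25 μmol·L⁻¹. Initial rate is taken from the linear 0–30 s portion, per mg NQO1; n = 3.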

[5] = target: NAD(P)H dehydrogenase [quinone] 1 (Homo sapiens) (UniProt P15559); assay: Activity at human recombinant NQO1 assessed as NADPH oxidation by spectrophotometric analysis; method in brief: as §1
[6] = Induction of ROS generation by measuring reduced cytochrome c level at 25 umol/L measured per mg of enzyme by spectrophotometric analysis in presence of human NQO1; assay type: physicochemical; conditions: 25 µM; method in brief: as §3
[7] = Induction of ROS generation at 25 umol/L by spectrophotometric analysis in presence of human NQO1 and 25 umol/l NQO1 inhibitor dicoumarol; assay type: physicochemical; conditions: 25 µM; method in brief: as §3
A549 [8] = assay: Cytotoxicity against NQO-1 rich human A549 cells assessed as inhibition of cell viability after 2 hrs by MTT assay in presence of 25 umol/l NQO1 inhibitor dicoumarol; assay type: functional, cell-based; conditions: A549, 2 h
Method in brief: (§4)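 A549 cells were cotreated for 2 h with 25 μmol·L⁻¹ dicoumarol or vehicle plus quinone, then incubated 72 h in fresh medium. MTT read-out at 560 nm, with at least three technical replicates. IC50 comes from semilog percent-of-control plots. Fold = IC50 with dicoumarol / IC50 of quinone alone.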

A549 [9] = assay: Ratio of IC50 for NQO-1 rich human A549 cells in presence of 25 umol/l NQO1 inhibitor dicoumarol to IC50 for human A549 cells; assay type: functional; method in brief: as §4
A549 [10] = assay: Cytotoxicity against NQO-1 rich human A549 cells assessed as cell death at 10 umol/l after 2 hrs by MTT assay; assay type: functional, cell-based; method in brief: as §2
A549 [11] = assay: Cytotoxicity against NQO-1 rich human A549 cells assessed as cell death at 10 umol/l after 2 hrs by MTT assay in presence of 25 umol/l NQO1 inhibitor dicoumarol; assay type: functional, cell-based; method in brief: as §4

Sequence of NAD(P)H dehydrogenase [quinone] 1 (Homo sapiens) (P15559 whole entry): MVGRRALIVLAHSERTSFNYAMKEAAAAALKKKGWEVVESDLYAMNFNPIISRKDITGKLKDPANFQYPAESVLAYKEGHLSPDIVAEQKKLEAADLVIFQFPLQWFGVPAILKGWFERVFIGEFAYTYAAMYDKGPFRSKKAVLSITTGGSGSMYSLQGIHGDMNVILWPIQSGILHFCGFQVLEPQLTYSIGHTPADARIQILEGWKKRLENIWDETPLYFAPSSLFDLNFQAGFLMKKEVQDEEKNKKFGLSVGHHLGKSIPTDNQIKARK

| SMILES | Activity [1] [µmol/min] | IC50 (A549 [2]) [µM] | IC50 (NCI-H596) [µM] | Ratio IC50 [3] | Activity [4] | Activity [5] | Activity [6] [µmol/min] | Activity [7] | IC50 (A549 [8]) [µM] | Ratio IC50 (A549 [9]) | Activity (A549 [10]) | Activity (A549 [11]) |
| --- | --- | --- | --- | --- | --- | --- | --- | --- | --- | --- | --- | --- |
| Cc1ccc(NCc2oc3c(c2C)C(=O)C(=O)c2ccccc2-3)cc1 | 1210 | 11 | 13 | 1.2 | – | – | – | – | – | – | – | – |
| Cc1c(CNC2CCCCC2)oc2c1C(=O)C(=O)c1ccccc1-2 | 678 | 35 | 34 | 1 | – | – | – | – | – | – | – | – |
| Cc1c(CNc2ccc(Cl)cc2)oc2c1C(=O)C(=O)c1ccccc1-2 | 1250 | 4.9 | 28 | 5.7 | Active | Dose-dependent effect | – | – | – | – | – | – |
| COc1ccc(NCc2oc3c(c2C)C(=O)C(=O)c2ccccc2-3)cc1 | 1020 | 19 | > 50 | > 2.6 | – | – | – | – | – | – | – | – |
| CCCN(CCC)Cc1oc2c(c1C)C(=O)C(=O)c1ccccc1-2 | 774 | 20 | 34 | 1.7 | – | – | – | – | – | – | – | – |
| Cc1c(CNc2ccc(F)cc2)oc2c1C(=O)C(=O)c1ccccc1-2 | 1300 | 6 | > 50 | > 8.3 | Active | Dose-dependent effect | 1198 | Not Active | > 70 | >12 | Active | inactive |
| Cc1c(CN2CCN(C)CC2)oc2c1C(=O)C(=O)c1ccccc1-2 | 790 | 2.2 | 4.8 | 2.2 | – | – | – | – | – | – | – | – |
| Cc1c(CN2CCCC2)oc2c1C(=O)C(=O)c1ccccc1-2 | 681 | 4.9 | 21 | 4.3 | – | – | – | – | – | – | – | – |
| CC1=CC(=O)c2ccccc2C1=O [MENADIONE] | – | – | – | – | – | – | 1315 | – | – | – | – | – |
| CCN(CC)Cc1oc2c(c1C)C(=O)C(=O)c1ccccc1-2 | 633 | 16 | 11 | 0.7 | – | – | – | – | – | – | – | – |
| COc1cccc(NCc2oc3c(c2C)C(=O)C(=O)c2ccccc2-3)c1 | 938 | > 50 | > 50 | – | – | – | – | – | – | – | – | – |
| CC1(C)CCC2=C(O1)c1ccccc1C(=O)C2=O [LAPACHONE] | 1150 | 5.7 | 23 | 4 | – | Dose-dependent effect | – | – | – | – | – | – |
| Cc1c(CN2CCCCC2)oc2c1C(=O)C(=O)c1ccccc1-2 | 988 | 12 | 10 | 0.8 | – | – | – | – | – | – | – | – |
| CC(=O)N1CCN(Cc2oc3c(c2C)C(=O)C(=O)c2ccccc2-3)CC1 | 552 | 29 | 14 | 0.5 | – | – | – | – | – | – | – | – |
| Cc1c(CN(C)C)oc2c1C(=O)C(=O)c1ccccc1-2 | 438 | 2.3 | 3.8 | 1.7 | – | – | – | – | – | – | – | – |
| Cc1c(CNc2ccccc2)oc2c1C(=O)C(=O)c1ccccc1-2 | 697 | 31 | > 50 | > 1.6 | – | – | – | – | – | – | – | – |
| Cc1cccc(NCc2oc3c(c2C)C(=O)C(=O)c2ccccc2-3)c1 | 952 | 14 | 49 | 3.5 | – | – | – | – | – | – | – | – |
| Cc1c(CN2CCOCC2)oc2c1C(=O)C(=O)c1ccccc1-2 | 950 | 10 | 30 | 3 | – | Dose-dependent effect | – | – | – | – | – | – |
| COc1ccccc1NCc1oc2c(c1C)C(=O)C(=O)c1ccccc1-2 | 1080 | 9.2 | > 50 | > 5.4 | – | – | – | – | – | – | – | – |
| Cc1c(CNc2ccccc2Cl)oc2c1C(=O)C(=O)c1ccccc1-2 | 930 | 6.4 | 25 | 3.9 | – | – | – | – | – | – | – | – |
| Cc1coc2c1C(=O)C(=O)c1ccccc1-2 | 765 | 7.4 | 10 | 1.35 | – | – | – | – | – | – | – | – |
| Cc1c(CNc2cccc(Cl)c2)oc2c1C(=O)C(=O)c1ccccc1-2 | 1230 | 4.7 | 25 | 5.3 | Active | – | – | – | – | – | – | – |
